Measured values from the RNAGym collection of RNA variant scans (doi:10.1126/science.aae0568).
This sample holds only a part of the variants without activity.

B1: tRNA (parent)
chain: GUUCCGUUGGCGUAAUGGUAACGCGUCUCCCUCCUAAGGAGAAGACUGCGGGUUCGAGUCCCGUACGGAACG

Variants of: B1
Assay: yeast fitness relative to wild type (ratio to wild type); higher = fitter; tRNA-Arg(CCU), competitive growth, 37 C, YPD
How it was run: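 Start and end populations of a pooled competition were compared by 100-nucleotide paired-end sequencing of gene amplicons. The Saccharomyces cerevisiae strains carried tRNA-Arg(CCU) gene variants at the native genomic locus, synthesised with a 3% per-site mutation rate at 69 sites, and competed in YPD at 37°C for 24 hours in six parallel replicates. Darwinian fitness relative to wild type was based on the change in genotype frequencies. Genotypes required ≥ 100 starting reads, and estimates < 0.5 were set to 0.5.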

Variant	yeast fitness
A14C G17C	0.622
A14C G17C C31U A37C	0.577
A14C G17C C60U	≤ 0.5
A14C G17C G18A G23C A57C	≤ 0.5
A14C G17C U26A G41C	≤ 0.5
A14C G18A A42G C46A	≤ 0.5
A14C G18A C22G A57U C61G	≤ 0.5
A14C G18A C22G C49A U59C A69G	≤ 0.5
A14C G18A G48A C60G	0.558
A14C G18A G67U	≤ 0.5
A14C G18C	0.542
A14C G18C A65U G68C	≤ 0.5
A14C G18C C29U A65C	≤ 0.5
A14C G18C G56A	≤ 0.5
A14C G18C U28A C30G A43G A57G C60U A65C G67U	0.557
A14C G23A C29U U35C G48A	≤ 0.5
A14C G25A	0.889
A14C G25A A37U A42G	≤ 0.5
A14C G25A A40C C46U	≤ 0.5
A14C G25A C29G C46G C61A	0.569
A14C G25A C33G A36U A45G G52C	≤ 0.5
A14C G25C	0.583
A14C G25C C27G C34U U35A G38A C66U	≤ 0.5
A14C G25C C66U	0.531

Variant	yeast fitness
A14C G25C G48A	0.608
A14C G25C G52A C66U	≤ 0.5
A14C G25C U47A G63C	0.678
A14C G44A C46A G52A C66U	≤ 0.5
A14C G44C A70C	0.56
A14C G48C	0.658
A14C G51C U59G	≤ 0.5
A14C G56C	0.567
A14C G58A	0.868
A14C G68U	0.583
A14C U16A A21C G56A	≤ 0.5
A14C U16A C66U	≤ 0.5
A14C U16A G63A	≤ 0.5
A14C U16A U26C C66U A69C	≤ 0.5
A14C U16A U54A G58C	≤ 0.5
A14C U16C C61U	≤ 0.5
A14C U16C C62U A65U	≤ 0.5
A14C U16C G44A U54C C61U A69C	≤ 0.5
A14C U16C G51C G58A C60A	≤ 0.5
A14C U16G A21G A70U	≤ 0.5
A14C U19A A20C	≤ 0.5
A14C U19A A21G C31U	≤ 0.5
A14C U19A U59C A69G	0.652
A14C U19C C27A A43G	≤ 0.5

Variant	yeast fitness
A14C U19C C34U G39C G51C	≤ 0.5
A14C U19G C31G C33U A42G G48A G52A	≤ 0.5
A14C U19G U32A G52C	≤ 0.5
A14C U26A C34U C55G	0.519
A14C U26C U54C C55G C61A	≤ 0.5
A14C U28A U53G	0.57
A14C U28A U54C G56C G58A	≤ 0.5
A14C U28A U59G A65U	≤ 0.5
A14C U28C	0.606
A14C U28G	0.625
A14C U32G A45G U64C	≤ 0.5
A14C U32G U47C C55G	≤ 0.5
A14C U47C A57C	≤ 0.5
A14C U47C C66U	≤ 0.5
A14C U53A A65C A70G	0.587
A14C U53C	0.713
A14C U54A	0.528
A14C U54A U59C C61G	≤ 0.5
A14C U64C	0.935
A14G A15C A37C C46A A69U	≤ 0.5
A14G A15C A69C A70G	0.618
A14G A15C C24G A45G	≤ 0.5
A14G A15C C30U G56C A69C	≤ 0.5
A14G A15C C46A U64G A65U	≤ 0.5

Variant	yeast fitness
A14G A15C G51C C61G	≤ 0.5
A14G A15C U26A G48C C49U U59C	≤ 0.5
A14G A15C U26C U35G C49G	≤ 0.5
A14G A15C U35C C46A A69U	≤ 0.5
A14G A15G A37U C55U	≤ 0.5
A14G A15G U32A	≤ 0.5
A14G A15G U54C	0.569
A14G A15U C34U	0.505
A14G A15U G25C C49U	0.619
A14G A15U G25C U54A	≤ 0.5
A14G A15U G50U U64G	0.542
A14G A15U U32G C34G U47C G63C	≤ 0.5
A14G A15U U53C A69U	0.599
A14G A20C A36U G39C	≤ 0.5
A14G A20C A40C A45G C46A	≤ 0.5
A14G A20C C30U C66U	≤ 0.5
A14G A20C C33A A70G	≤ 0.5
A14G A20C C46G	0.635
A14G A20C C60U	≤ 0.5
A14G A20C G67C	0.534
A14G A20G A69C	0.528
A14G A20U A36U G51C G52C C60U G67A	≤ 0.5
A14G A20U C29G C33U	0.543
A14G A21C A36C A43U	≤ 0.5

Variant	yeast fitness
A14G A21C A36C A43U G67U	≤ 0.5
A14G A21C A65C	0.539
A14G A21C C30G	≤ 0.5
A14G A21C C30G A57G	≤ 0.5
A14G A21C C30G A57U	≤ 0.5
A14G A21C U35A A43G	≤ 0.5
A14G A21G C33U A43C	≤ 0.5
A14G A21G G67A	0.63
A14G A21U C30A A36U C60U A69C	≤ 0.5
A14G A21U C62G	≤ 0.5
A14G A21U G56C G68C	0.637
A14G A36C	0.561
A14G A36G G48A	0.555
A14G A36G U47A	≤ 0.5
A14G A36U	0.658
A14G A36U A37C C49A U53G	≤ 0.5
A14G A36U C46A G51A	≤ 0.5
A14G A36U C46G C62A A69C	≤ 0.5
A14G A36U G39A C60G	≤ 0.5
A14G A36U G50A C62G	≤ 0.5
A14G A37C	0.73
A14G A37C A65G	0.659
A14G A37C A70C	0.624
A14G A40C C62G C66U	≤ 0.5

Variant	yeast fitness
A14G A40G C46U	0.57
A14G A40G U47C	0.551
A14G A40U A65C	0.533
A14G A40U C46G G50C A57U	≤ 0.5
A14G A40U C55A G68U	≤ 0.5
A14G A42C C62A	≤ 0.5
A14G A42G C46G A57G	≤ 0.5
A14G A42G G51C	≤ 0.5
A14G A42U	0.873
A14G A42U A45C U59A	≤ 0.5
A14G A42U G68C	≤ 0.5
A14G A43C	0.823
A14G A43C A45G G50A	≤ 0.5
A14G A43C G52C	≤ 0.5
A14G A43U	0.803
A14G A45C	0.718
A14G A45C G58A	0.622
A14G A57C C62U	≤ 0.5
A14G A57G G68C	0.616
A14G A57U A65U	≤ 0.5
A14G A65G A70C	0.755
A14G A69G	0.821
A14G A69U	0.921
A14G A69U A70C	0.726

Variant	yeast fitness
A14G A70U	0.662
A14G C22A C29U G56C G58C C66U	≤ 0.5
A14G C22G	0.806
A14G C22G A70U	0.774
A14G C22G C30G G68A	≤ 0.5
A14G C22G U26C C31G	0.615
A14G C22G U28A C31G C55A G68C	≤ 0.5
A14G C22G U35A	0.61
A14G C22G U35G A40C A70G	≤ 0.5
A14G C22G U64A	≤ 0.5
A14G C22U A37G A70C	≤ 0.5
A14G C22U A45U	0.626
A14G C22U C24G A42C A57G	≤ 0.5
A14G C22U C29A	≤ 0.5
A14G C24A C31U A40U	≤ 0.5
A14G C24A C31U A40U A70G	0.571
A14G C24G	0.597
A14G C24G A42C G63A	≤ 0.5
A14G C24G C31U C55A	0.552
A14G C24G C31U C55A C61A	≤ 0.5
A14G C24G C31U C55G G63C	≤ 0.5
A14G C24G C31U C66G	≤ 0.5
A14G C24G C31U G68A	≤ 0.5
